Values after ≈ are worked out from the molar mass of the structure shown.
How the values were obtained:
[1] = molecular target: T1, ovine COX-1 (Ovis aries, UniProt P05979); assay: COX-1 inhibition enzyme immunoassay; assay type: biochemical
T1 sequence (P05979 25-600): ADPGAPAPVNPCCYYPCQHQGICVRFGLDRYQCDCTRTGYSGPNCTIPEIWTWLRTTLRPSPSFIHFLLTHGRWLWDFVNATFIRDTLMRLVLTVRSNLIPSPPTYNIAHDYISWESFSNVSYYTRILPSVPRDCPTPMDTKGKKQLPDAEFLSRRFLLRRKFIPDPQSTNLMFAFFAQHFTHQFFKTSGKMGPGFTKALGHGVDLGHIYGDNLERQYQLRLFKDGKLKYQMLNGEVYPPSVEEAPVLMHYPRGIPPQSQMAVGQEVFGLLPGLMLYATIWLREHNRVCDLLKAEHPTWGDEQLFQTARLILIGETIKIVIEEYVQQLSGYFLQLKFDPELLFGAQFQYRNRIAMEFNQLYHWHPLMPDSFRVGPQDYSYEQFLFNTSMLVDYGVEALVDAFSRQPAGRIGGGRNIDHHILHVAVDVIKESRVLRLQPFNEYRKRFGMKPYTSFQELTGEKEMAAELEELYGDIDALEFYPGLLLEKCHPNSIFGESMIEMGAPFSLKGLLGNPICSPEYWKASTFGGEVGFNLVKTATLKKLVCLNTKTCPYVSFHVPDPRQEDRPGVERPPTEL

[2] = molecular target: T2, ovine COX-2 (Ovis aries, UniProt P79208); assay: COX-2 inhibition enzyme immunoassay; assay type: biochemical; details: for Selectivity index (SI): COX-1 IC50/COX-2 IC50
T2 sequence (P79208 17-603): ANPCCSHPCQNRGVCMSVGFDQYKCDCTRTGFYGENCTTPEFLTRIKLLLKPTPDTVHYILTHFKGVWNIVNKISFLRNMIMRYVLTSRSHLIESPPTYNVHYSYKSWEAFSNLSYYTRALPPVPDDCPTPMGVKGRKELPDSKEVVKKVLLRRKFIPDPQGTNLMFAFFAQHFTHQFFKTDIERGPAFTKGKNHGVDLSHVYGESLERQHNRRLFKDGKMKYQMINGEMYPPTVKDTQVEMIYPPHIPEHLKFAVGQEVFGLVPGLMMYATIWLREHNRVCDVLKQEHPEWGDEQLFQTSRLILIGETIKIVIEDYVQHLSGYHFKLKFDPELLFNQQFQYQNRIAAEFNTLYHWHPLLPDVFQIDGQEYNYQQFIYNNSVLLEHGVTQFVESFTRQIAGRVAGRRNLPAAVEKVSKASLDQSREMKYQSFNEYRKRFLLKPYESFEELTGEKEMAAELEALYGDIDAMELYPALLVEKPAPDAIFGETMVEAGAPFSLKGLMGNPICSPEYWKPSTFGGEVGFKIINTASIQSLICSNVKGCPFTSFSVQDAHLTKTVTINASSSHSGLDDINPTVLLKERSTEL

[3] = tested on: HepG-2 cells (human liver carcinoma); assay: MTT cytotoxicity assay on HepG-2; assay type: cell-based; details: HepG2, 48 h, read-out: IC50 (μM) ± SD HepG-2
How it was run: (§1)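 Cells grown in DMEM with 10% heat-inactivated FBS and 100 U ml⁻¹ penicillin/streptomycin at 37 °C, 5% CO₂. Seeded at 3 × 10⁴ cells per well and exposed for 48 h in serum-free medium to serial concentrations of test compound (DMSO), with doxorubicin as positive control. MTT (2.5 mg mL⁻¹) was added for 4 h, formazan dissolved in DMSO, and absorbance read at 570 nm. Viability was taken relative to untreated cells; triplicates were run on three days, and IC50 derived by probit analysis.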

[4] = tested on: MCF-7 cells (human breast adenocarcinoma); assay: MTT cytotoxicity assay on MCF-7; assay type: cell-based; details: MCF7, 48 h, read-out: IC50 (μM) ± SD MCF-7
How it was run: as §1

[5] = tested on: Mycobacterium tuberculosis (RCMB 010126); assay: Microplate Alamar blue assay; assay type: cell-based; details: RCMB010126, Mycobacterium tuberculosis RCMB 010126, MABA

## Cc1ccc(-n2cc(C(=O)c3ccc4ccccc4c3O)cc(C#N)c2=O)cc1 [Compound 3b, 5-(1-Hydroxy-2-naphthoyl)-2-oxo-1-(p-tolyl)nicotinonitrile]
[1]
  IC50: 464 µM
[2]
  IC50: 6.05 µM
  Selectivity index (SI): 76.7
[3]
  IC50: 36.8 ± 3.9 µM
[4]
  IC50: 9.2 ± 0.6 µM
[5]
  MIC: 3.9 µg/mL (≈ 10.3 µM)

## COc1ccc(-n2cc(C(=O)c3ccc4ccccc4c3O)cc(C#N)c2=O)cc1 [Compound 3c, 5-(1-Hydroxy-2-naphthoyl)-1-(4-methoxyphenyl)-2-oxo-nicotinonitrile]
[1]
  IC50: 789 µM
[2]
  IC50: 0.53 µM
  Selectivity index (SI): 1490
[3]
  IC50: 27.8 ± 2.4 µM
[4]
  IC50: 8.5 ± 0.7 µM

## N#Cc1cc(C(=O)c2ccc3ccccc3c2O)cn(-c2ccc(Br)cc2)c1=O [Compound 3d, 1-(4-Bromophenyl)-5-(1-hydroxy-2-naphthoyl)-2-oxo-nicotinonitrile]
[1]
  IC50: 1420 µM
[2]
  IC50: 1.46 µM
  Selectivity index (SI): 972.9
[3]
  IC50: 30.1 ± 2.6 µM
[4]
  IC50: 8.9 ± 0.7 µM
[5]
  MIC: < 1 µg/mL

## N#Cc1cc(C(=O)c2ccc3ccccc3c2O)cn(-c2ccc([N+](=O)[O-])cc2)c1=O [Compound 3e, 5-(1-Hydroxy-2-naphthoyl)-1-(4-nitrophenyl)-2-oxo-nicotinonitrile]
[1]
  IC50: 283 µM
[2]
  IC50: 1.68 µM
  Selectivity index (SI): 168.7
[3]
  IC50: 25.3 ± 2.1 µM
[4]
  IC50: 9.3 ± 1.1 µM
[5]
  MIC: < 2 µg/mL

## Cc1c(-n2cc(C(=O)c3ccc4ccccc4c3O)cc(C#N)c2=O)c(=O)n(-c2ccccc2)n1C [Compound 3f, 1-(1,5-Dimethyl-3-oxo-2-phenyl-2,3-dihydro-1H-pyrazol-4-yl)-5-(1-hydroxy-2-naphthoyl)-2-oxo-nicotinonitrile]
[1]
  IC50: 728 µM
[2]
  IC50: 16.4 µM
  Selectivity index (SI): 44.5
[3]
  IC50: 30.5 ± 3.1 µM
[4]
  IC50: 10.5 ± 1.1 µM
[5]
  MIC: < 2 µg/mL

## Cc1cnc(-n2cc(C(=O)c3ccc4ccccc4c3O)cc(C#N)c2=O)s1 [Compound 3g, 5-(1-Hydroxy-2-naphthoyl)-1-(5-methylthiazol-2-yl)-2-oxo-nicotinonitrile]
[1]
  IC50: 2580 µM
[2]
  IC50: 48 µM
  Selectivity index (SI): 53.8
[3]
  IC50: 28.5 ± 2.9 µM
[4]
  IC50: 12.1 ± 1.2 µM
[5]
  MIC: 3.9 µg/mL (≈ 10.1 µM)

## N#Cc1cc(C(=O)c2ccc3ccccc3c2O)cn(-c2nc3ccccc3s2)c1=O [Compound 3h, 1-(Benzo[d]thiazol-2-yl)-5-(1–Hydroxy-2-naphthoyl)-2-oxo-nicotinonitrile]
[1]
  IC50: 684 µM
[2]
  IC50: 0.496 µM
  Selectivity index (SI): 1380
[3]
  IC50: 28.1 ± 3.1 µM
[4]
  IC50: 10.3 ± 1.2 µM
[5]
  MIC: < 2 µg/mL

## CC(=Nn1cc(C(=O)c2ccc3ccccc3c2O)cc(C#N)c1=O)c1cc2ccccc2oc1=O [Compound 3i, 5-(1-hydroxy-2-naphthoyl)-2-oxo-1-((1-(2-oxo-2H-chromen-3-yl)ethylidene)amino)nicotinonitrile]
[1]
  IC50: 1500 µM
[2]
  IC50: 13.5 µM
  Selectivity index (SI): 111.3
[3]
  IC50: 30.5 ± 2.9 µM
[4]
  IC50: 9.7 ± 0.8 µM
[5]
  MIC: < 1 µg/mL

## N#CCC(=O)NN=Cc1coc2c(ccc3ccccc32)c1=O [Compound 5, 2-cyano-N′-((4-oxo-4H-benzo[h]chromen-3-yl)methylene)acetohydrazide]
[1]
  IC50: 2070 µM
[2]
  IC50: 24.6 µM
  Selectivity index (SI): 84.3
[3]
  IC50: 41.6 ± 3.5 µM
[4]
  IC50: 10.7 ± 1.2 µM
[5]
  MIC: 3.9 µg/mL (≈ 12.8 µM)

## O=C(c1cnc2[nH]nc(O)c2c1)c1ccc2ccccc2c1O [Compound 6, 5-(1-hydroxy-2-naphthoyl)-3-hydroxy-1H-pyrazolo [3,4-b]pyridine]
[1]
  IC50: 1070 µM
[2]
  IC50: 30.5 µM
  Selectivity index (SI): 35.0
[3]
  IC50: 34.9 ± 2.8 µM
[4]
  IC50: 9.1 ± 0.5 µM
[5]
  MIC: < 2 µg/mL

## O=C(C1=CNC(=S)NN=C1)c1ccc2ccccc2c1O [Compound 7, 6-(1-Hydroxy-2-naphthoyl)-3-thioxo-3,4-dihydro-2H-1,2,4-triazepine]
[1]
  IC50: 732 µM
[2]
  IC50: 1.24 µM
  Selectivity index (SI): 588.6
[3]
  IC50: 28.8 ± 2.5 µM
[4]
  IC50: 10.5 ± 0.9 µM
[5]
  MIC: < 2 µg/mL

## O=C(C1=CSc2ccccc2N=C1)c1ccc2ccccc2c1O [Compound 8, 3-(1-Hydroxy-2-naphthoyl)benzo[b][1,4]thiazepine]
[1]
  IC50: 858 µM
[2]
  IC50: 0.754 µM
  Selectivity index (SI): 1138
[3]
  IC50: 36.5 ± 3.4 µM
[4]
  IC50: 9.7 ± 1.1 µM
[5]
  MIC: 7.81 µg/mL (≈ 23.6 µM)

## CCOC1Oc2c(ccc3ccccc23)-c2n[nH]cc21 (centres unmarked) [Compound 10, 11-ethoxy-2,11-dihydrobenzo[7,8]chromeno[4,3-c]pyrazole]
[1]
  IC50: 1000 µM
[2]
  IC50: 1.01 µM
  Selectivity index (SI): 989.3
[3]
  IC50: 34.5 ± 2.6 µM
[4]
  IC50: 9.3 ± 0.5 µM
[5]
  MIC: 7.81 µg/mL (≈ 29.3 µM)

## Cc1c(N=Cc2coc3c(ccc4ccccc43)c2=O)c(=O)n(-c2ccccc2)n1C [Compound 12a, 1,5-Dimethyl-4-(((4-oxo-4H-benzo[h]chromen-3-yl)methylene)amino)-2-phenyl-1,2-dihydro-3H-pyrazol-3-one]
[1]
  IC50: 1220 µM
[2]
  IC50: 24.7 µM
  Selectivity index (SI): 49.5
[3]
  IC50: 35.5 ± 3.6 µM
[4]
  IC50: 10.2 ± 1.2 µM
[5]
  MIC: 62.5 µg/mL (≈ 153 µM)

## O=c1c(C=Nc2nc3ccccc3s2)coc2c1ccc1ccccc12 [Compound 12b, 3-((Benzo[d]thiazol-2-ylimino)methyl)-4H-benzo[h]chromen-4-one]
[1]
  IC50: 1340 µM
[2]
  IC50: 1.37 µM
  Selectivity index (SI): 971.8
[3]
  IC50: 40.1 ± 3.9 µM
[4]
  IC50: 8.9 ± 0.7 µM
[5]
  MIC: 15.6 µg/mL (≈ 43.9 µM)

## COc1cccc2c1C(=O)c1c(O)c3c(c(O)c1C2=O)C[C@@](O)(C(=O)CO)C[C@@H]3O[C@H]1C[C@H](N)[C@H](O)[C@H](C)O1 [DOXO, Doxorubicin, reference compound]
[3]
  IC50: 28.5 ± 1.9 µM
[4]
  IC50: 10.3 ± 0.8 µM

## NNC(=O)c1ccncc1 [IN, Isoniazid, reference compound]
[5]
  MIC: 0.24 µg/mL (≈ 1.75 µM)

Reference: PMC9058152 (RSC Advances, 2020)
